Laboratory results taken from ChEMBL document CHEMBL4414620, “Structurally Modified Cyclopenta[b]benzofuran Analogues Isolated from Aglaia perviridis” (J Nat Prod, 2019).

Tests used:
HT-29 = experiment: Antiproliferative activity against human HT-29 cells incubated for 72 hrs by SRB assay; assay type: functional, cell-based; settings: HT-29, 72 h
Method in brief: (§1)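 Purified isolates were screened for cytotoxicity against HT-29 and PC-3 human cancer cells, with paclitaxel as the positive control for both lines.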

PC-3 = experiment: Antiproliferative activity against human PC3 cells incubated for 72 hrs by SRB assay; assay type: functional, cell-based; settings: PC-3, 72 h; method in brief: as §1

Row | SMILES | IC50 (HT-29) | IC50 (PC-3)
1 | COc1ccc([C@@]23Oc4cc5c(c(OC)c4[C@]2(O)[C@H](O)[C@H](C(N)=O)[C@H]3c2ccccc2)[C@H]2OC[C@H]([C@@H](O)CO)O[C@H]2O5)cc1 | > 10 µM | > 10 µM
2 | COc1ccc([C@@]23Oc4cc5c(c(OC)c4[C@]2(O)[C@H](O)[C@H](C(N)=O)[C@H]3c2ccccc2)[C@H]2OC[C@H]([C@H](O)CO)O[C@H]2O5)cc1 | > 10 µM | > 10 µM
3 | COc1ccc([C@@]23Oc4cc5c(c(OC)c4[C@]2(O)[C@H](O)[C@H](C(N)=O)[C@H]3c2ccccc2)[C@@H]2OC[C@H]([C@H](O)CO)O[C@@H]2O5)cc1 | > 10 µM | > 10 µM

The next lines start with the values.

Row | IC50 (HT-29) | IC50 (PC-3) | SMILES
4 | 2.3 µM | 2.3 µM | COc1ccc([C@@]23Oc4cc(O[C@@H]5O[C@@H]([C@@H](O)CO)COC5O)cc(OC)c4[C@]2(O)[C@H](O)[C@H](C(N)=O)[C@H]3c2ccccc2)cc1 (mixture of isomers)
5 | > 10 µM | > 10 µM | COc1ccc([C@@]23Oc4cc5c(c(OC)c4[C@]2(O)[C@H](O)[C@H](C(N)=O)[C@H]3c2ccccc2)[C@@H]2OC[C@H]([C@@H](O)CO)O[C@@H]2O5)cc1
